Paper PMC9069315 (Acta Pharmaceutica Sinica. B, 2021)
Residue numbers refer to the chain shown, from its start. “And” between values parts separate entries of the source, which are not always exact repeats. Equal entries are not always repeated.

Tests used:
P-glycoprotein (P-gp) = P-glycoprotein (P-gp) (Mus musculus, UniProt P21447); test: Effect of P-gp on brain uptake; format: in vivo; details: male ICR mice
Method in brief: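 Male ICR mice (20 ± 2 g, 4–5 weeks) were given the P-gp inhibitor cyclosporine A 60 min before the radioligand. Radioactivity in brain and blood was measured and the brain-to-blood ratio derived, n = 5–8 per group, means ± SD. Groups were compared by independent two-tailed Student's t test.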

σ2 receptor [1] = target: T1, σ2 receptor (Rattus norvegicus, UniProt Q5U3Y7); test: Micro-PET/CT imaging in Sprague-Dawley rats; format: in vivo; details: SD rats, CM398 10 μmol/kg 5 min before tracer, after 30 min
T1 sequence (Q5U3Y7 1-176): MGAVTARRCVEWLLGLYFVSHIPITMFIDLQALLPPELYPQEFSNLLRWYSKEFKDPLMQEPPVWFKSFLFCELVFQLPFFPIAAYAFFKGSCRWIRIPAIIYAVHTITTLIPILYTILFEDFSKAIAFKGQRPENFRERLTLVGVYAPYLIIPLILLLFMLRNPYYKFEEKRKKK
Method in brief: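 Male SD rats (200 ± 10 g, 6–7 weeks) were injected intravenously with radiotracer, and a dynamic 120-min micro-PET/CT scan followed. Scans were run at baseline or with CM398 (10 μmol/kg) blocking. Whole-brain and regional time–activity curves were expressed as SUV, n = 3 per condition for whole brain; images were summed over 30–45 min.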

σ2 receptor [2] = target: T1, σ2 receptor; details: cited from earlier work
[3] = Biodistribution in male ICR mice; format: in vivo, mouse; details: i.v.
Method in brief: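 Male ICR mice (20 ± 2 g, 4–5 weeks) received the radiotracer, and tissues were sampled at the listed times after injection. Uptake is given as percentage of injected dose per gram of tissue (% ID/g), as means ± SD, n = 5.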

σ2 receptors [4] = target: T2, σ2 receptors (Mus musculus, UniProt Q8VD00); test: Blocking experiments in male ICR mice; format: in vivo; details: 30 min p.i.
T2 sequence (Q8VD00 1-176): T1 sequence (Q5U3Y7 1-176) with V4L, T5A, M26L, L33V, F71L, V105A, I118L, I127V, N136S, F169Y
Method in brief: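 Male ICR mice (20 ± 2 g, 4–5 weeks) were pre-dosed 5 min before about 280 kBq of radiotracer, with either unlabeled compound (0.1 mL, 3 μmol/kg) or CM398 (0.1 mL; 3, 5, 10 or 20 μmol/kg). Tissues were taken at 30 min p.i. Brain uptake (% ID/g) and brain-to-blood ratio were compared with unblocked controls.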

[5] = In vivo metabolic stability in ICR mice; design: species or system mouse; details: 30 min after injection, radio-HPLC
Method in brief: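 ICR mice were injected with radiotracer (0.2 mL, 33.3 MBq). Brain and pancreas were dissected at 30 min, processed, and analysed by radio-HPLC for the intact-tracer fraction versus radioactive metabolites.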

[6] = In vitro stability in saline and mouse serum; format: in vitro ADME; details: 2 h
σ2 receptors [7] = target: T2, σ2 receptors; test: Ex vivo autoradiography in mouse brain; details: baseline, 30 min p.i., male ICR mice
[8] = cyclosporine A 60 min before tracer, 2 min p.i., P < 0.05
[9] = CM398 5 μmol/kg 5 min before tracer
[10] = unlabeled compound 3 μmol/kg 5 min before tracer

P-glycoprotein (P-gp), sequence (P21447 whole entry): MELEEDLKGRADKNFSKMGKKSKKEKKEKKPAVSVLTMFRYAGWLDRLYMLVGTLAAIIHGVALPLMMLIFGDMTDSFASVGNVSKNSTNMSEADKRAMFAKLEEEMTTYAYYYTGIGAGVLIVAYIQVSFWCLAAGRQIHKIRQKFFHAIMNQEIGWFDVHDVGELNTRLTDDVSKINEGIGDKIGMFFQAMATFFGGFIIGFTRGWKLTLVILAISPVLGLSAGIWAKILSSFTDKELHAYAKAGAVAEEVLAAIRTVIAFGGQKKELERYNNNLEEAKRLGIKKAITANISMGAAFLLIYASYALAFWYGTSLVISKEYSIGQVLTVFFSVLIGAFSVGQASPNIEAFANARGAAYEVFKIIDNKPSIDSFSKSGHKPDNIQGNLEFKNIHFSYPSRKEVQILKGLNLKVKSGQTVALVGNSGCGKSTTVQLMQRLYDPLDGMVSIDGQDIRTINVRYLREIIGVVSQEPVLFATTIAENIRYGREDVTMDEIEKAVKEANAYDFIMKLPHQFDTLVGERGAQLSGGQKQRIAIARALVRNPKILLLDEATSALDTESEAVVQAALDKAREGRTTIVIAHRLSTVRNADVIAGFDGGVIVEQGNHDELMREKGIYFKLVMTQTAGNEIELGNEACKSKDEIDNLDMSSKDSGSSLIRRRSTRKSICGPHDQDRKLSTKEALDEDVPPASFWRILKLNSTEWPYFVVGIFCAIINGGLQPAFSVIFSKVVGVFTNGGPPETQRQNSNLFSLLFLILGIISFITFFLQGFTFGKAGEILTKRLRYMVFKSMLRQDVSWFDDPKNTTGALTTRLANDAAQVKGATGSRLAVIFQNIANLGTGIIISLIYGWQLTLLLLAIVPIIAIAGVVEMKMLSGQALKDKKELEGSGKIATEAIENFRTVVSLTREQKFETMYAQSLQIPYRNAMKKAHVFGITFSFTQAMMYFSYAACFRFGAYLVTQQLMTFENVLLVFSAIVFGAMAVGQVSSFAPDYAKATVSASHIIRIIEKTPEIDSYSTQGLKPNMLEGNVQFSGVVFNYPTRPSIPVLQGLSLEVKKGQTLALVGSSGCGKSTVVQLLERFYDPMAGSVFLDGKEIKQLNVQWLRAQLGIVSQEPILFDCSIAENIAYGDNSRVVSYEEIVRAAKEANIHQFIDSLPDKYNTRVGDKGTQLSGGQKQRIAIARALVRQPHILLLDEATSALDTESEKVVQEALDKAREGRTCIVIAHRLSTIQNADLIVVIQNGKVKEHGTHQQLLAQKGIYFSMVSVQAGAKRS

With `COc1cc2c(cc1OC)CN(CCCCn1ccc3c(OCC[18F])cccc31)C2` [[^18F]9, 1-(4-(5,6-dimethoxyisoindolin-2-yl)butyl)-4-(2-[^18F]fluoroethoxy)-1H-indole] the P-gp substrate (P-glycoprotein (P-gp); cyclosporine A 50 mg/kg 60 min before tracer, 50 mg/kg) was “moderate P-gp substrates and moderate P-gp substrate and Yes”, the “Increase in brain-to-blood ratio with cyclosporine A” value (P-glycoprotein (P-gp); [8]) was 35% and the “Increase in initial brain uptake with cyclosporine A” value (P-glycoprotein (P-gp); [8]) was 49%. The “Change in blood uptake with cyclosporine A” value (P-glycoprotein (P-gp); cyclosporine A 60 min before tracer, 2 min p.i., P > 0.05) was “slight increase without significance”, the “Reduction of radiotracer accumulation in the whole-brain (micro-PET)” value (σ2 receptor [1]) was over 60% and the Ki (σ2 receptor [2]; read-out: Ki (σ2)) was 1.79 ± 0.86 nM. For the same molecule, the “Ki (σ1)/Ki (σ2)” value (σ2 receptor [2]; subtype selectivity) was 207, the Blood uptake ([3]; 2 min p.i.) was 2.39 ± 0.36 % ID/g and the Bone uptake ([3]; 2 min p.i.) was 2.59 ± 0.66 % ID/g. It also gave a Brain uptake ([3]; 2 min p.i.) of 4.44 ± 0.59 % ID/g, a Brain/Blood ratio ([3]; 2 min p.i.) of 1.87 ± 0.13 and a Heart uptake ([3]; 2 min p.i.) of 21.57 ± 1.58 % ID/g. For the same molecule, the Kidney uptake ([3]; 2 min p.i.) was 18.89 ± 2.48 % ID/g, the Liver uptake ([3]; 2 min p.i.) was 3.24 ± 0.67 % ID/g and the Lung uptake ([3]; 2 min p.i.) was 108.47 ± 20.11 % ID/g. It also gave a Muscle uptake ([3]; 2 min p.i.) of 4.38 ± 0.99 % ID/g, a Pancreas uptake ([3]; 2 min p.i.) of 8.74 ± 0.29 % ID/g and a Small intestine uptake ([3]; 2 min p.i.) of 6.21 ± 0.81 % ID/organ. The Spleen uptake ([3]; 2 min p.i.) was 5.01 ± 1.80 % ID/g, the Stomach uptake ([3]; 2 min p.i.) was 1.21 ± 0.14 % ID/organ and the Blood uptake ([3]; 15 min p.i.) was 0.70 ± 0.08 % ID/g. The Bone uptake ([3]; 15 min p.i.) was 3.02 ± 0.45 % ID/g, the Brain uptake ([3]; 15 min p.i.) was 4.95 ± 0.36 % ID/g and the Brain/Blood ratio ([3]; 15 min p.i.) was 7.2 and 7.21 ± 1.36. For the same molecule, the Heart uptake ([3]; 15 min p.i.) was 11.23 ± 0.91 % ID/g, the Kidney uptake ([3]; 15 min p.i.) was 18.40 ± 2.45 % ID/g and the Liver uptake ([3]; 15 min p.i.) was 6.13 ± 0.94 % ID/g. The Lung uptake ([3]; 15 min p.i.) was 36.37 ± 6.47 % ID/g, the Muscle uptake ([3]; 15 min p.i.) was 3.74 ± 0.33 % ID/g and the Pancreas uptake ([3]; 15 min p.i.) was 12.75 ± 2.12 % ID/g. For the same molecule, the Small intestine uptake ([3]; 15 min p.i.) was 7.27 ± 0.88 % ID/organ, the Spleen uptake ([3]; 15 min p.i.) was 7.51 ± 1.17 % ID/g and the Stomach uptake ([3]; 15 min p.i.) was 1.52 ± 0.19 % ID/organ. The Blood uptake ([3]; 30 min p.i.) was 0.48 ± 0.08 % ID/g, the Bone uptake ([3]; 30 min p.i.) was 4.50 ± 0.38 % ID/g and the Brain uptake ([3]; 30 min p.i.) was 5.04 ± 0.67 % ID/g. For the same molecule, the Brain/Blood ratio ([3]; 30 min p.i.) was 10.6 and 10.57 ± 1.86 and 10.57, the Heart uptake ([3]; 30 min p.i.) was 7.55 ± 1.30 % ID/g and the Kidney uptake ([3]; 30 min p.i.) was 20.61 ± 1.80 % ID/g. It also gave a Liver uptake ([3]; 30 min p.i.) of 8.69 ± 0.44 % ID/g, a Lung uptake ([3]; 30 min p.i.) of 17.93 ± 2.42 % ID/g and a Muscle uptake ([3]; 30 min p.i.) of 3.90 ± 0.23 % ID/g. For the same molecule, the Pancreas uptake ([3]; 30 min p.i.) was 18.93 ± 2.95 % ID/g, the Small intestine uptake ([3]; 30 min p.i.) was 10.80 ± 0.36 % ID/organ and the Spleen uptake ([3]; 30 min p.i.) was 9.93 ± 1.43 % ID/g. For the same molecule, the Stomach uptake ([3]; 30 min p.i.) was 1.54 ± 0.20 % ID/organ, the Blood uptake ([3]; 60 min p.i.) was 0.42 ± 0.05 % ID/g and the Bone uptake ([3]; 60 min p.i.) was 4.64 ± 1.57 % ID/g. For the same molecule, the Brain uptake ([3]; 60 min p.i.) was 4.43 ± 0.39 % ID/g, the Brain/Blood ratio ([3]; 60 min p.i.) was 10.6 and 10.56 ± 0.83 and the Heart uptake ([3]; 60 min p.i.) was 3.49 ± 0.62 % ID/g. It also gave a Kidney uptake ([3]; 60 min p.i.) of 17.40 ± 3.97 % ID/g, a Liver uptake ([3]; 60 min p.i.) of 10.97 ± 0.95 % ID/g and a Lung uptake ([3]; 60 min p.i.) of 9.95 ± 1.62 % ID/g. It also gave a Muscle uptake ([3]; 60 min p.i.) of 3.01 ± 0.51 % ID/g, a Pancreas uptake ([3]; 60 min p.i.) of 22.66 ± 3.36 % ID/g and a Small intestine uptake ([3]; 60 min p.i.) of 10.73 ± 1.27 % ID/organ. For the same molecule, the Spleen uptake ([3]; 60 min p.i.) was 11.35 ± 2.85 % ID/g, the Stomach uptake ([3]; 60 min p.i.) was 1.39 ± 0.27 % ID/organ and the Blood uptake ([3]; 120 min p.i.) was 0.42 ± 0.03 % ID/g. The Bone uptake ([3]; 120 min p.i.) was 5.57 ± 0.53 % ID/g, the Brain uptake ([3]; 120 min p.i.) was 3.41 ± 0.13 % ID/g and the Brain/Blood ratio ([3]; 120 min p.i.) was 8.11 ± 0.37. For the same molecule, the Heart uptake ([3]; 120 min p.i.) was 2.76 ± 0.41 % ID/g, the Kidney uptake ([3]; 120 min p.i.) was 12.36 ± 0.81 % ID/g and the Liver uptake ([3]; 120 min p.i.) was 11.9 ± 1.52 % ID/g. The Lung uptake ([3]; 120 min p.i.) was 7.53 ± 1.07 % ID/g, the Muscle uptake ([3]; 120 min p.i.) was 3.01 ± 0.27 % ID/g and the Pancreas uptake ([3]; 120 min p.i.) was 24.21 ± 1.57 % ID/g. The Small intestine uptake ([3]; 120 min p.i.) was 10.88 ± 0.38 % ID/organ, the Spleen uptake ([3]; 120 min p.i.) was 10.51 ± 0.37 % ID/g and the Stomach uptake ([3]; 120 min p.i.) was 1.22 ± 0.13 % ID/organ. The “Blocking effect of CM398 (5 μmol/kg), Brain” value (σ2 receptors [4]; [9]) was 39%, the “Blocking effect of CM398 (5 μmol/kg), Brain/Blood” value (σ2 receptors [4]; [9]) was 75% and the “Self-blocking effect, Brain” value (σ2 receptors [4]; [10]) was 58%. The “Self-blocking effect, Brain/Blood” value (σ2 receptors [4]; [10]) was 90%, the “Parent compound fraction of radioactivity in brain” value [5] was at least 95% and the “Parent compound fraction of radioactivity in pancreas” value ([5]; n = 3) was about 10%. The “RCP after incubation (in vitro stability)” value ([6]; mouse serum, 37 °C) was over 99%, the “RCP after incubation (in vitro stability)” value ([6]; saline, ambient temperature) was over 99% and the “Radioactivity distribution in the mouse brain (ex vivo autoradiography)” value (σ2 receptors [7]) was “widely and heterogeneously distributed”.
